Assay outcomes: PubChem, Broad Institute
KDM4C inh: inhibitors of human demethylase GASC-1 KDM4C. inhibition, % at 12.5 µM. GST-KDM4C 2-372, H3K9me3 peptide, LANCE TR-FRET. actives 0.15% (n = 96,000);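 active means mean replicate inhibition above about 25%, with at least 55% of replicates also reaching it, limit read from the data, passing the limit was not always enough; inconclusive means only one of those two conditions met; inactive means neither condition met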
Target sequence (Q9H3R0 2-372 limits assumed): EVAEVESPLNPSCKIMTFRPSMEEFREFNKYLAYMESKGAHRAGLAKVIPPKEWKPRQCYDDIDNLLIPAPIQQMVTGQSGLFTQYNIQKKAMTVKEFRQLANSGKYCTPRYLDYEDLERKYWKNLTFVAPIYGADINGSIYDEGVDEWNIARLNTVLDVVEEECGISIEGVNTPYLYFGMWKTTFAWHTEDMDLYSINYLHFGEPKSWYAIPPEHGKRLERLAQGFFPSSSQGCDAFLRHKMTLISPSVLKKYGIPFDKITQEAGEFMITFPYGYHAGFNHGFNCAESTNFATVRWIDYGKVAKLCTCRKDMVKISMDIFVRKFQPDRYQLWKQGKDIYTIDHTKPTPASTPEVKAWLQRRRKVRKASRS
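reagent = H3K9me3 peptide substrate, Fe(II), 2-oxoglutarate | system = GST-tagged GASC-1 (JMJD2C) catalytic fragment, aa 2-372 | amount = enzyme final amount 10 nM | read-out = Fall in 671/618 emission ratio as inhibition | medium = HEPES buffer, pH 7.5, plus ascorbate | schedule = 30 min reaction, 60 min detection, RT | measured by = LANCE TR-FRET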
Pf Dd2 growth: P. falciparum Dd2 growth inhibition. SYBR Green, 72 h; active compounds read low. activity change, % at 10 µM. actives 2.3% (n = 94,000). AID 1159554; in the data active means activity change below about -80%; inconclusive means no clear call, values can overlap the other calls
T cruzi growth-1: T. cruzi proliferation inhibition; T. cruzi beta-gal in NIH3T3, GalScreen luminescence, 90 h; inhibition, % at 8.34 µM; actives 5.9% (n = 77,000); AID 624255;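 active means mean inhibition above about 93%, with at least 55% of replicates each passing it, limit read from the data, passing the limit was not always enough; inconclusive means only one of those two conditions holds; inactive means neither condition holds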
IDH1 R132H inh: IDH1 R132H (human) inhibition; actives 0.18% (n = 70,000); AID 624101; O75874; inhibition, % at 10 µM; IDH1 R132H reductase, diaphorase/resazurin fluorescence, 60 min; in the data active means inhibition above about 34%; inconclusive means no clear call, values can overlap the other calls; inactive means below about 11%;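 further: 0% = DMSO and 100% = no enzyme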
Target sequence (O75874 whole entry R132H): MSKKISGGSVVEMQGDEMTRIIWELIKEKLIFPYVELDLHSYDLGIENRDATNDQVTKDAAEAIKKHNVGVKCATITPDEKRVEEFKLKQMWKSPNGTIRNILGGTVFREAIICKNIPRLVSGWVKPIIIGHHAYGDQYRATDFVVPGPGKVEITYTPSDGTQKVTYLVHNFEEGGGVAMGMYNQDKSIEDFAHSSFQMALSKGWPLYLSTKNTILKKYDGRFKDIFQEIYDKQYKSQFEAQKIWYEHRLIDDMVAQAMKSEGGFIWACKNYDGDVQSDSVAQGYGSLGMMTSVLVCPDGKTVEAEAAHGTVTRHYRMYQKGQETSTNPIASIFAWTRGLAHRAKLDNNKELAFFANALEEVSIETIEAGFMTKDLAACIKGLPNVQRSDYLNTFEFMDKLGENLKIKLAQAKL
T cruzi growth-2: blocks T. cruzi growth in NIH3T3 host cells. shares compounds with T cruzi growth-1. inhibition, % at 8.35 µM. T. cruzi beta-gal in NIH3T3, GalScreen luminescence, 90 h. actives 72% (n = 5,600);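 active means mean replicate inhibition above about 95% and at least 55% of replicates individually reaching it, limit read from the data; inconclusive means only one of the two criteria is met; inactive means neither criterion is met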
T cruzi growth-3: Trypanosoma cruzi proliferation inhibition. T. cruzi beta-gal in NIH3T3, GalScreen luminescence, 90 h. inhibition, % at 2.09 µM. actives 21% (n = 5,600). shares compounds with T cruzi growth-1. AID 651740;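 active means mean inhibition above about 95%, with at least 55% of replicates also reaching it, limit read from the data; inconclusive means meets just one of the two conditions; inactive means meets neither condition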;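 further: plate controls were neutral control median for no effect and positive control median for full effect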
NIH3T3 tox: kills mouse NIH/3T3 fibroblasts. cytotoxicity (signal decrease), % at 8.35 µM. shares compounds with T cruzi growth-1. NIH/3T3 viability, CellTiter-Glo ATP luminescence, 90 h. actives 14% (n = 5,600);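 active means mean signal decrease across replicates above about 35% based on untreated-well scatter, with enough replicates individually passing, limit read from the data; inconclusive means no rule stated though some were filed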;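 further: 0% = median of neutral control wells and 100% = median of positive control wells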
NIH3T3 tox 2: cytotoxicity in mouse NIH/3T3 fibroblasts. shares compounds with T cruzi growth-1. NIH/3T3 viability, CellTiter-Glo ATP luminescence, 90 h. inhibition, % at 24.9 µM. actives 56% (n = 5,600). AID 651744;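 active means mean loss of cell viability signal at or above a set limit, and enough replicates individually reaching it; inconclusive means meets only the mean limit or only the replicate share; inactive means meets neither condition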;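 further: 0% = median of neutral control wells and 100% = median of positive control wells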
* marks the source's active call; other numbers are inactive results; ? = inconclusive; nt = no result shown; + = active, no number; ! = repeats disagree. Only some compounds are listed: those with a hit (about 5.9% of all), similar ones and a draw of the others.

SMILES | KDM4C inh | Pf Dd2 growth | T cruzi growth-1 | IDH1 R132H inh | T cruzi growth-2 | T cruzi growth-3 | NIH3T3 tox | NIH3T3 tox 2
Cc1cc(C(=O)Nc2cccc3c2O[C@@H](CN(C)Cc2ccc(C(=O)Nc4ccccc4N)cc2)[C@@H](C)CN([C@H](C)CO)C3=O)n(C)n1 | -1.5 | -84.8* | 105.6* | nt | 103.8* | 98.1* | -6.9 | -8.1
C[C@@H]1CN([C@@H](C)CO)C(=O)c2cc(N(C)C)ccc2O[C@H]1CN(C)CC1CCCCC1 | 2.1 | 5.3 | 101.8* | 2.0 | -22.3 | -98.8 | -16.1 | -4.0
C[C@@H]1CCCCO[C@@H](CN(C)CC2CCCCC2)[C@H](C)CN([C@@H](C)CO)C(=O)c2cc(NC(=O)Nc3ccc(F)cc3)ccc2O1 | 3.3 | -74.0 | 113.7* | nt | 99.0* | 77.1 | 20.5 | 106.2*
COc1ccc(-n2c(SCC(=O)Nc3cc(NC(C)=O)ccc3OC)nc3ccccc3c2=O)cc1 | nt | nt | nt | 0.1 | nt | nt | nt | nt
CN1c2ccc(-c3ccc(F)cc3)cc2[C@@H]2[C@@H](CCN2C(=O)C2CCOCC2)[C@@H]1CO | 0.3 | 2.1 | 97.8* | nt | 106.0* | 87.1 | 3.6 | -0.6
CCCNC(=O)C[C@@H]1CC[C@@H]2[C@H](COC[C@@H](O)CN2Cc2ccccc2F)O1 | 0.1 | -29.8 | 110.6* | nt | 31.0 | -14.5 | -15.8 | 0.1
C[C@@H]1CCCCO[C@@H](CN(C)C(=O)C2CCCCC2)[C@H](C)CN([C@@H](C)CO)C(=O)c2cc(NC(=O)Nc3ccc(C(F)(F)F)cc3)ccc2O1 | -1.0 | -5.5 | 120.6* | 0.5 | 97.2* | 108.3* | -9.0 | 9.0
C[C@H]1CN([C@@H](C)CO)S(=O)(=O)c2ccc(C3=CCCC3)cc2O[C@@H]1CN(C)S(=O)(=O)c1ccc(F)cc1 | 1.2 | -41.8 | 123.1* | nt | 96.8* | 101.0* | 44.7* | 10.0
C[C@@H]1CCCCO[C@H](CN(C)C(=O)Cc2ccccc2)[C@H](C)CN([C@@H](C)CO)C(=O)c2cc(NC(=O)Nc3cccc4ccccc34)ccc2O1 | -1.6 | -57.0 | 101.2* | nt | 104.6* | 56.9 | -36.8 | 2.3
CC(C)CC#Cc1ccc2c(c1)O[C@@H](CN(C)Cc1ccncc1)[C@H](C)CN([C@@H](C)CO)S2(=O)=O | -1.5 | -79.8 | 132.2* | 1.2 | 96.9* | 104.8* | 26.1 | 103.3*
N#C[C@@H]1[C@@H](c2ccc(C#Cc3ccccc3F)cc2)[C@H](CO)N1C(=O)c1cccnc1 | -1.8 | -32.6 | 68.9 | nt | nt | nt | nt | nt
C[C@H](CO)N1C[C@H](C)[C@@H](CN(C)S(=O)(=O)c2ccccc2F)Oc2cc(-c3ccccc3)ccc2S1(=O)=O | -0.4 | -63.7 | 69.4 | -1.0 | nt | nt | nt | nt
CC(C)CC#Cc1ccc2c(c1)O[C@H](CN(C)S(=O)(=O)c1ccc(F)cc1)[C@H](C)CN([C@H](C)CO)S2(=O)=O | -1.2 | -58.6 | nt | -0.6 | nt | nt | nt | nt
COc1ccc(NC(=O)Nc2ccc3c(c2)[C@@H]2C[C@@H](CC(=O)NCCc4ccccc4)O[C@@H](CO)[C@@H]2O3)cc1 | -5.0 | -37.8 | 179.2* | 0.5 | 110.9* | 104.8* | 5.9 | 3.6
COc1ccc(NC(=O)N2CCCCN3[C@H](C2)[C@H](c2ccc(C4=CCCCC4)cc2)[C@@H]3CO)cc1 | -0.2 | 4.3 | 110.3* | nt | 114.1* | 42.1 | 7.0 | 93.6*
O=C(COc1ccc2c(-c3ccccc3)cc(=O)oc2c1)c1ccccc1 | nt | nt | nt | 0.2 | nt | nt | nt | nt
C[C@H](CO)N1C[C@H](C)[C@H](CN(C)C(=O)Nc2ccc(C(F)(F)F)cc2)OCCCC[C@H](C)Oc2ccc(NC(=O)c3ccncc3)cc2C1=O | 0.0 | -67.8 | 107.4* | nt | 108.7* | 99.1* | 22.6 | 37.2*
C[C@@H]1CN([C@@H](C)CO)C(=O)c2cc(NC(=O)Cc3cn(C)c4ccccc34)ccc2O[C@H]1CN(C)S(=O)(=O)c1ccccc1 | nt | -22.1 | 38.8 | nt | nt | nt | nt | nt
CNC[C@@H]1Oc2cc(C#Cc3ccccc3OC)ccc2S(=O)(=O)N([C@H](C)CO)C[C@H]1C | -1.6 | nt | 102.5* | -2.3 | 102.0* | 69.0 | 27.0 | 102.6*
O=C(N/N=C/c1ccc(O)cc1Br)c1ccccn1 | nt | nt | nt | 0.1 | nt | nt | nt | nt
C[C@H](CO)N1C[C@H](C)[C@@H](CN(C)Cc2ccc(C(F)(F)F)cc2)Oc2ccc(NC(=O)c3ccncc3)cc2CC1=O | 0.6 | -7.3 | 95.9* | 0.8 | 105.5* | 32.7 | 13.9 | 58.8*
COc1cccc(-c2cnc3c(c2)C(=O)N([C@H](C)CO)C[C@H](C)[C@H](CN(C)Cc2cccc(C(F)(F)F)c2)O3)c1 | 0.4 | -17.8 | ? | 4.1 | 107.1* | 80.2 | 30.0 | 61.2*
CCCNC(=O)[C@@H]1[C@@H](CO)[C@@H]2Cn3c(cccc3=O)[C@@H]2N1CC1CCCCC1 | 2.6 | 2.4 | 1.6 | nt | nt | nt | nt | nt
O=C(C[C@@H]1CC[C@H]2[C@@H](COC[C@@H](O)CN2S(=O)(=O)c2ccccc2)O1)Nc1ccc(-c2ccccc2)cc1 | -0.1 | -10.4 | 96.7* | nt | 106.1* | 70.7 | 13.4 | 91.9*
O=C(Nc1cccc(C(F)(F)F)c1)c1cc([N+](=O)[O-])ccc1NCc1cccnc1 | nt | nt | nt | -0.2 | nt | nt | nt | nt
COc1ccc(S(=O)(=O)N(C)C[C@H]2Oc3cc(-c4ccccc4OC)ccc3S(=O)(=O)N([C@H](C)CO)C[C@@H]2C)cc1 | -2.2 | -74.1 | 122.8* | nt | 100.5* | 45.7 | 46.6* | 57.3*
COc1ccc([N+](=O)[O-])cc1NC(=O)C1(c2ccc(OC)c(OC)c2)CCCCC1 | nt | nt | nt | 0.0 | nt | nt | nt | nt
C[C@@H]1CN([C@H](C)CO)S(=O)(=O)c2ccc(C#Cc3ccccc3F)cc2O[C@@H]1CN(C)C(=O)Cc1ccncc1 | -1.8 | -59.7 | nt | 1.1 | nt | nt | nt | nt
CC(Sc1nc(N)cc(=O)[nH]1)C(=O)Nc1ccc(Cl)cc1 (stereo not drawn) | nt | nt | nt | 0.5 | nt | nt | nt | nt
Cc1nc(SCC(=O)NCc2ccccc2)c2c(C)c(C)sc2n1 | nt | nt | nt | 0.0 | nt | nt | nt | nt
